Assay results reported in ChEMBL document CHEMBL1773055, “A chemotype that inhibits three unrelated pathogenic targets: the botulinum neurotoxin serotype A light chain, P. falciparum malaria, and the Ebola filovirus” (J Med Chem, 2011).
Active and inactive are the calls of the source. The rule behind the calls is not given here.

How the values were obtained:
Plasmodium falciparum [1] = assay: Antimalarial activity against Plasmodium falciparum C235; type: functional, organism-based
Plasmodium falciparum [2] = assay: Resistance index, ratio of IC50 for Plasmodium falciparum W2 to IC50 for Plasmodium falciparum D6; type: functional
Outline: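 P. falciparum clones D6 (CQ/MFQ-susceptible, Sierra I/UNC), W2 (CQ-resistant, MFQ-susceptible, Indochina I) and TM91C235 (CQ- and MFQ-resistant, South-East Asian) were tested in a modified Desjardins in vitro susceptibility screen, giving IC50 and IC90. Resistance index is IC50 of the resistant strain divided by IC50 against D6 (W2/D6, C235/D6).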

[3] = target: Botulinum neurotoxin type A (Clostridium botulinum) (UniProt P0DPI0); assay: (§1) Inhibition of clostridium botulinum Botulinum neurotoxin type A light chain at 20 uM
Botulinum neurotoxin type A (Clostridium botulinum), sequence (P0DPI0 2-448 limits assumed): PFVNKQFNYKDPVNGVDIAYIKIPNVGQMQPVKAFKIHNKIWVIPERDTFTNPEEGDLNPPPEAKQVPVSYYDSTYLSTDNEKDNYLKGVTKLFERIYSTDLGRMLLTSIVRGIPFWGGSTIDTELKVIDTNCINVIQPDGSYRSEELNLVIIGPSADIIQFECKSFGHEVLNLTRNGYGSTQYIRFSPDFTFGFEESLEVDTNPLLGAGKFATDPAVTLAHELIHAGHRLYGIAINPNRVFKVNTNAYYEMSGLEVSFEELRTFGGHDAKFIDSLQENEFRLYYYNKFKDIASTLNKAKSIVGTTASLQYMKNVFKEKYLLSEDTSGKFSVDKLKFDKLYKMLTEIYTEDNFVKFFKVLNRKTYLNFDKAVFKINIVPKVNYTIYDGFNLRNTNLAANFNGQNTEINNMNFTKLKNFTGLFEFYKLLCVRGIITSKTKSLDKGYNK
Outline: (§2)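 Recombinant BoNT/A LC and peptide substrate were incubated in 40 mM HEPES–0.05% Tween pH 7.3 with 0.5 mg/ml BSA and 50 μM excess ZnCl2 at 37°C, with compound at 20 μM. Reactions were quenched with TFA, and substrate hydrolysis was quantified by reverse-phase HPLC peak areas. Percent inhibition was measured in duplicate.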

Plasmodium falciparum [4] = assay: Resistance index, ratio of IC50 for Plasmodium falciparum C235 to IC50 for Plasmodium falciparum D6; type: functional
Plasmodium falciparum [5] = assay: Antimalarial activity against Plasmodium falciparum W2; type: functional, organism-based
Plasmodium falciparum [6] = assay: Antimalarial activity against Plasmodium falciparum D6; type: functional, organism-based
Ebolavirus [7] = assay: Antiviral activity against Zaire ebolavirus expressing enhanced GFP in Vero 76 cells after 48 hrs by standard Plaque assay; type: functional, cell-based; details: Orthoebolavirus
Ebolavirus [8] = assay: Antiviral activity against Zaire ebolavirus expressing enhanced GFP in Vero 76 cells at 20 uM after 48 hrs by standard Plaque assay; type: functional; details: Orthoebolavirus
Vero = assay: Cytotoxicity against african green monkey Vero 76 cells at 20 uM; type: cell-based; details: chlorocebus sabaeus
[9] = Selectivity index, ratio of IC50 for […] cells to IC50 for Plasmodium falciparum D6; type: toxicity, cell-based; details: read-out: Ratio IC50
[10] = Selectivity index, ratio of IC90 for […] cells to IC90 for Plasmodium falciparum W2; type: toxicity, cell-based
[11] = Selectivity index, ratio of IC90 for […] cells to IC90 for Plasmodium falciparum D6; type: toxicity, cell-based
[12] = Selectivity index, ratio of IC50 for […] cells to IC50 for Plasmodium falciparum W2; type: toxicity, cell-based; details: read-out: Ratio IC50
[13] = Inhibition of beta-hematin formation; type: functional
Liver = assay: Half life in mouse liver microsomes; type: ADME, Microsome
Outline: (§3)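 Compound at 10 μM was incubated with mouse or human liver microsomes (1 mg/mL protein) in 0.1 M sodium phosphate pH 7.4 with an NADPH-regenerating system at 37°C, started by G6PD. Samples were quenched with cold acetonitrile at 0, 10, 30 and 60 min and analysed by LC-MS/MS. Half-life = 0.693/k.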

Liver microsomes = assay: Half life in human liver microsomes; type: ADME, Microsome; outline: as §3
[14] = Inhibition of beta-hematin formation assessed as drug-hematin ratio for 50% inhibition by BHIA assay; type: functional
RAW264.7 = assay: Cytotoxicity against rat RAW264.7 cells by MTT assay; type: cell-based; details: for IC50: Mus musculus, RAW264.7; for IC90: […]
Outline: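 RAW 264.7 cells were seeded at 2.5×10^4 per well about 12 h before dosing. They were exposed to 0.29–48 μg/ml compound for 48 h at 37°C, 5% CO2. Viability was read by MTT reduction, with a DMSO control. Runs were in duplicate, and IC50 came from sigmoidal variable-slope dose-response fits.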

[15] = Cytotoxicity against human NCI60 cells; type: functional
[16] = Selectivity index, ratio of IC90 for […] cells to IC90 for Plasmodium falciparum C235; type: toxicity, cell-based
[17] = Selectivity index, ratio of IC50 for […] cells to IC50 for Plasmodium falciparum C235; type: toxicity, cell-based; details: read-out: Ratio IC50
[18] = target: Botulinum neurotoxin type A (Clostridium botulinum, UniProt P0DPI0); assay: as §1; outline: as §2
Botulinum neurotoxin type A, sequence (P0DPI0 2-448 limits assumed): as above

Mus musculus = assay: Toxicity against ICR mouse at 160 mg/kg, po for 3 consecutive days measured; type: organism-based; parameters: dose 160 mg/kg, route oral; details: in vivo
Outline: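 P. berghei (P-line)-infected outbred ICR mice were given compound orally in 0.5% hydroxyethylcellulose/0.1% Tween 80 daily for 3 days. Toxicity was judged from overt physical or behavioural changes, checked twice daily, plus gross necropsy of all mice.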

Plasmodium berghei = assay: Antiplasmodial activity against Plasmodium berghei str. ANKA infected in ICR mouse assessed as protection against infection; type: functional, organism-based
Outline: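 ICR mice were dosed orally once daily on days -1, 0 (1–3 h before inoculation) and +1, with compound in 0.5% hydroxyethylcellulose/0.1% Tween 80. On day 0 they received 1.0×10^5 P. berghei ANKA sporozoites IV, taken from Anopheles dirus salivary glands. Giemsa thick/thin tail smears were read on days 4–31. Protection meant no parasitemia within 10 days and negative smears through day 31.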

Structure (SMILES)	IC50 (Plasmodium falciparum [1])	IC90 (Plasmodium falciparum [1])	Ratio IC50 (Plasmodium falciparum [2])	inhibition [3]	Ratio IC50 (Plasmodium falciparum [4])	IC50 (Plasmodium falciparum [5])	IC90 (Plasmodium falciparum [5])	IC50 (Plasmodium falciparum [6])	IC90 (Plasmodium falciparum [6])	further results
Cc1cc(NCCN2CCCCC2)c2ccc3c(ccc4c(NCCN5CCCCC5)cc(C)nc43)c2n1.Cl	10.6 nM	14.9 nM	0.62	63.4%	1.2	5.5 nM	15.4 nM	8.79 nM	13.2 nM	–
Cc1cc(NCCCN2CCCCC2)c2ccc3c(ccc4c(NCCCN5CCCCC5)cc(C)nc43)c2n1.Cl	24.8 nM	41.2 nM	0.75	66.1%	2.68	6.98 nM	22.5 nM	9.26 nM	17.4 nM	IC50 (Ebolavirus [7]): 5000 nM; inhibition at 20 µM (Ebolavirus [8]): 100%; Activity (Vero): < 20%
C[C@@H]1CC[C@H]2[C@@H](C)C(=O)O[C@@H]3O[C@@]4(C)CC[C@@H]1[C@]32OO4 [ARTEMISININ]	13 nM	17.4 nM	–	–	–	6.7 nM	11.5 nM	9 nM	12.8 nM	–
Cc1cc(NCCCN2CCOCC2)c2ccc3c(ccc4c(NCCCN5CCOCC5)cc(C)nc43)c2n1.Cl	8.05 nM	17.4 nM	0.38	55.6%	1.54	2 nM	6.38 nM	5.23 nM	8.47 nM	IC50 (Ebolavirus [7]): 2500 nM; selectivity ratio [9]: 1430; selectivity ratio [10]: 1730; inhibition at 20 µM (Ebolavirus [8]): 96%; Activity (Vero): < 20%; selectivity ratio [11]: 1300; selectivity ratio [12]: 3740; inhibition [13]: Dose-dependent effect; t1/2 (Liver): > 1 h; t1/2 (Liver microsomes): 0.667 h; IC50 [14]: 0.52 equiv; IC50 (RAW264.7): 7480 nM; IC90 (RAW264.7): 11000 nM; inhibition (INH) [15]: 92%; selectivity ratio [16]: 635; selectivity ratio [17]: 929
CCN(CC)CCCC(C)Nc1ccnc2cc(Cl)ccc12 (configuration not stated) [CHLOROQUINE]	–	373 nM	–	–	–	–	698 nM	–	16.1 nM	–
Cc1cc(NCCCN2CCCC2)c2ccc3c(ccc4c(NCCCN5CCCC5)cc(C)nc43)c2n1.Cl	34.3 nM	95.2 nM	0.52	73.5%	2.31	7.75 nM	25.4 nM	14.8 nM	39.4 nM	–
Cc1cc(NCCCN)c2ccc3c(ccc4c(NCCCN)cc(C)nc43)c2n1.Cl	2030 nM	3050 nM	2.4	70%	2.87	1700 nM	3260 nM	708 nM	1010 nM	–
Cc1cc(NCCN)c2ccc3c(ccc4c(NCCN)cc(C)nc43)c2n1.Cl	1020 nM	1760 nM	3.22	62.7%	3.78	871 nM	1790 nM	270 nM	355 nM	Ki [18]: 8700 nM
Cc1cc(NCCN2CCOCC2)c2ccc3c(ccc4c(NCCN5CCOCC5)cc(C)nc43)c2n1.Cl	9.84 nM	16.5 nM	1.03	39%	1.66	6.12 nM	11.5 nM	5.93 nM	12.6 nM	selectivity ratio [9]: 1720; selectivity ratio [10]: 2600; inhibition at 20 µM (Ebolavirus [8]): 53%; selectivity ratio [11]: 2370; selectivity ratio [12]: 1660; inhibition [13]: Dose-dependent effect; t1/2 (Liver): > 1 h; t1/2 (Liver microsomes): > 1 h; IC50 [14]: 0.473 equiv; IC50 (RAW264.7): 10200 nM; IC90 (RAW264.7): 29900 nM; inhibition (INH) [15]: 91%; selectivity ratio [16]: 1820; selectivity ratio [17]: 1030
Cc1cc(NCCN(C)C)c2ccc3c(ccc4c(NCCN(C)C)cc(C)nc43)c2n1.Cl	15.3 nM	26 nM	0.59	57%	0.98	9.19 nM	31.2 nM	–	20.8 nM	–
Cc1cc(NCCN2CCCC2)c2ccc3c(ccc4c(NCCN5CCCC5)cc(C)nc43)c2n1.Cl	25.9 nM	40.3 nM	0.48	60.3%	1.54	8.11 nM	28 nM	16.8 nM	32.3 nM	inhibition [13]: Dose-dependent effect; IC50 [14]: 0.401 equiv
Cc1cc(NCCCN(C)C)c2ccc3c(ccc4c(NCCCN(C)C)cc(C)nc43)c2n1.Cl	54.8 nM	699 nM	3.41	68.9%	0.53	353 nM	709 nM	103 nM	210 nM	–
CCN(CC)CCCNc1cc(C)nc2c1ccc1c2ccc2c(NCCCN(CC)CC)cc(C)nc21.Cl	66.5 nM	286 nM	0.29	64.7%	2.22	8.65 nM	46.7 nM	30 nM	49.5 nM	–
Cc1cc(NCCCCN)c2ccc3c(ccc4c(NCCCCN)cc(C)nc43)c2n1	–	–	–	72.2%	–	–	–	–	–	–
CCN(CC)CCNc1cc(C)nc2c1ccc1c2ccc2c(NCCN(CC)CC)cc(C)nc21.Cl	3.32 nM	3.79 nM	0.57	55.4%	0.55	–	10.1 nM	6.01 nM	9.01 nM	IC50 (Ebolavirus [7]): 5000 nM; selectivity ratio [9]: 1560; selectivity ratio [10]: 1060; inhibition at 20 µM (Ebolavirus [8]): 97%; Activity (Mus musculus): Non-toxic; Activity (Vero): < 20%; selectivity ratio [11]: 1190; selectivity ratio [12]: 2690; t1/2 (Liver): > 1 h; t1/2 (Liver microsomes): > 1 h; Activity (Plasmodium berghei): inactive; IC50 (RAW264.7): 9350 nM; IC90 (RAW264.7): 10700 nM; selectivity ratio [16]: 2830; selectivity ratio [17]: 282
